Insulin prom up: MIN6 insulin promoter up-regulation. MIN6 insulin promoter-GFP reporter, high-content imaging; stronger effect = higher value. z-score at 5 µM. 190,000 compounds, 0.3% hits;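 active = z-score above 3 at 5 µM with at least 500 cells counted in the well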
RAM inhibit: yeast RAM network inhibition. S. cerevisiae dse1pr::URA3 reporter, 5-FOA growth OD615, 2 d; analog-sensitive cbk1-as2 kinase mutant strain. AID 868. inhibition, % at 50 µM. 190,000 compounds, 1.8% hits;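 active = inhibition above a set limit, 3 SD over mean compound inhibition, cut at about 8.4% in these data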;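 note: 0% = DMSO-only wells with no growth and 100% = 10 µM 1-NA-PP1 full growth; inhibition rescues growth on 5-FOA so higher OD means more RAM inhibition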
INS promoter inh: TRM-6 insulin promoter activity inhibition; TRM-6 cells (human fetal islet line), insulin promoter-eGFP reporter, imaging; reporter expression induced with tamoxifen; inhibition, % at 2 µM; 130,000 compounds, 0.9% hits;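 active = inhibition above the mean plus 3 SD, with well images judged a real hit on visual review, cut at about 60% in these data, passing the limit was not always enough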
Yeast growth inh: reduces growth of yeast BB579 in restrictive medium | 140,000 compounds, 0.51% hits | S. cerevisiae BB579 growth, OD615, 48 h | inhibition, % at 10 µM | AID 804;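 active = inhibition above a set limit, 3 SD over the mean compound inhibition, cut at about 44% in these data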
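Detection: OD615 turbidity measurement; Material: Saccharomyces cerevisiae DeaD strain BB579, replicative lifespan model yeast; Timing: 48 h exposure, 30 °C; Doses: single 10 µM dose; Medium: CSMM-D restrictive synthetic medium containing dextrose (glucose); Controls: amphotericin B at 10 µg/mL as positive control.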
Yeast life ext: extends the lifespan of yeast; S. cerevisiae growth with nicotinamide, OD615; deaD strain in restrictive glucose medium; inhibition of the nicotinamide effect, % at 10 µM; 130,000 compounds, 0.68% hits; AID 775;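 active = inhibition above a set limit, placed 3 SD over the median of all compounds, cut at about 26% in these data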;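 note: 0% = nicotinamide-treated wells and 100% = cells grown without nicotinamide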
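Assay system: engineered S. cerevisiae DeaD replicative-lifespan strain, galactose-grown log-phase cells; Buffer or medium: CSMM-D glucose medium, restrictive; Probe or stimulus: nicotinamide 1.5 mM; Compound: single dose 10 µM compound, 0.25% DMSO; Schedule: 4 h preincubation then 48 h treatment at 30 °C; Technique: OD615 measurement.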
The depositor's hits bear a star; i = inactive; . = no result shown. Only some compounds are listed: those with a hit (about 3.1% of all), similar ones and a draw of the others.

SMILES | Insulin prom up | RAM inhibit | INS promoter inh | Yeast growth inh | Yeast life ext
Cc1cc(C)c(NC(=O)COC(=O)c2cccc3c2C(=O)c2ccccc2C3=O)c(C)c1 | -0.06 | 4 | -25 | -39 | 18
Cc1[nH][nH]c(=O)c1C(c1cc2c(cc1Br)OCO2)c1c(C)[nH][nH]c1=O | -0.72 | 0 | 67* | . | .
COc1ccc(C)cc1NC(=O)CSc1nnc(COc2ccccc2)n1Cc1ccco1 | -1.4 | 9.5* | . | -13 | -4
Cc1nn(-c2ccccc2)c(C)c1-c1nnc(-c2c(C)nn(-c3ccccc3)c2C)o1 | -0.74 | . | . | . | .
CC(=O)n1cc([C@H]2C=C(C(=O)NCc3ccccc3)O[C@@H](OCCCCO)C2)c2ccccc21 | -1.6 | 8.8* | . | . | .
COc1nccnc1NS(=O)(=O)c1ccc(N=Cc2c(C)[nH]n(-c3ccccc3)c2=O)cc1 | 0.27 | 5 | 14 | -43 | 2
Cc1cc(C(=O)NNC(=S)NCc2ccco2)nn1C | -1.1 | 2 | 0 | . | .
O=C(Cn1cncn1)c1ccc(F)cc1F | 1.1 | 0 | -13 | -20 | 3
Cc1cc(C)c2c(N)c(C(=O)c3ccc(Cl)c(Cl)c3)sc2n1 | . | 1 | 70* | . | .
Cc1ccc(S(=O)(=O)Nc2cccc(-c3ccc4nnc(C)n4n3)c2)s1 | 0.94 | 3 | . | . | .
CCN(CC)S(=O)(=O)c1ccc(C)c(NC(=S)Nc2cccc(S(=O)(=O)N3CCCCCC3)c2)c1 | -0.37 | 9.0* | -68 | -42 | 24
Cc1nnc(NC(=O)Nc2cccc(Cl)c2)s1 | -0.68 | 3 | -110 | -35 | -5
CCCCN(CCCC)S(=O)(=O)c1c(C)[nH]c(=O)[nH]c1=O | -0.19 | 3 | 73* | . | .
S=C(NCc1ccc(Cl)cc1Cl)NC1CCCCC1 | -0.39 | 8 | -50 | 71* | 4
Cc1ccc(OCc2nc(-c3cccs3)no2)c([N+](=O)[O-])c1 | -0.48 | 8.7* | 13 | . | .
Cc1cc(S(=O)(=O)N(Cc2ccc(C(C)(C)C)cc2)Cc2cccs2)ccc1-n1cnnn1 | 0.02 | 9.3* | -76 | -18 | 4
CCOc1ccc(NC(=O)Cn2c(=O)oc3ccccc32)cc1 | 3.6* | 0 | 7 | -30 | -18
CC(C)(C)CC(C)(C)N1CNC(=S)NC1 | -0.25 | . | . | . | .
Cc1ccc(S(=O)(=O)Nc2ccccc2/C=N/c2nc3ccccc3n2C(C)C)cc1 | -0.49 | 0 | 11 | -10 | 53*
c1ccc(-c2nc3nonc3nc2-c2ccccc2)cc1 | -1.1 | 4 | . | 70* | -21
Cc1nn(CC2CC2)c(=O)n1-c1ccc(Oc2ccccc2)cc1 | 0.51 | 3 | . | . | .
O=C(NC(=S)Nc1ccc(CN2CCCCC2)cc1)c1cc2ccccc2o1 | 0.21 | . | . | . | .
CCOC(=O)c1c(C)cc(C)n2c1nc1ccccc12 | 0.83 | 2 | 75* | -46 | -16
Cc1ccc(NC(=O)CN(C)S(=O)(=O)c2cccs2)cc1F | 0.01 | 0 | 74* | -5 | -6
Cc1ccccc1NC(=O)CCSc1nnnn1-c1ccccc1 | . | 0 | 0 | -20 | .
SMILES | Insulin prom up | RAM inhibit | INS promoter inh | Yeast growth inh | Yeast life ext
Cc1cccc(-c2noc(CN(C)S(=O)(=O)c3cc(Cl)ccc3Cl)n2)c1 | -0.92 | 8.6* | 27 | -42 | -10
CCOC(=O)C(=NC(C)CC)NNc1ccc(Br)cc1 (configuration not stated) | -1.3 | 0 | 25 | 93* | -7
CC1=CC(=O)C=C(C)C1=NOS(=O)(=O)c1ccccc1 | -0.7 | -2 | i | 100* | -28
CCOc1ccc(C2=Nc3ccc(Br)cc3C(c3ccc(N4CCOCC4)cc3)=NN2)cc1 | 0.13 | 10* | . | -25 | 0
COc1ccc(-c2nc3c(c(SCC(=O)N4CCOCC4)n2)COC(C)(C)C3)cc1 | 0.18 | 2 | 61* | -12 | -5
Cc1cccc(C)c1Nc1c(-c2ccc(N3CCOCC3)cc2)nc2ncccn12 | 0.49 | 0 | 38 | 11 | -1
COC(=O)c1ccc(CSc2cc(C)c3cccc(C)c3n2)o1 | 2.2 | 8.5* | . | . | .
CCOc1cc(/C=C2/SC(=S)N(C)C2=O)ccc1Oc1ccc([N+](=O)[O-])cc1[N+](=O)[O-] | 0.68 | 4 | -21 | . | .
O=S(=O)(Nc1ccc(-n2cccc2)cc1)c1ccc(Cl)c(Cl)c1 | 0.25 | . | . | . | .
CSCCC(NS(=O)(=O)c1ccc(Cl)cc1)C(=O)OCC(=O)c1ccc(F)cc1 (configuration not stated) | . | 8 | 30 | -25 | 36*
CC(=O)NCCn1c(SCc2cc(F)ccc2F)nc2ccccc2c1=O | . | 5 | 31 | -52 | -5
NNC(=O)c1ccc(COCC(F)(F)F)cc1 | -0.03 | . | . | . | .
COc1ccc(Cn2c(-c3ccco3)nc3oc4cc(OC)ccc4c(=O)c3c2=O)cc1 | 0.1 | 1 | 43 | -28 | 19
O=C(N/N=C/c1coc2ccccc2c1=O)c1cn(-c2ccccc2)nc1-c1ccc(F)cc1 | -0.19 | 2 | 6 | -38 | 29*
O=C(CSc1nnc(Cc2cc(=O)[nH]c(=O)[nH]2)n1-c1ccccc1)N1CCCc2ccccc21 | 0.29 | 8.6* | . | -20 | -3
CCCCNC(=O)Cn1cnc2sc(C)c(S(=O)(=O)N3CCN(c4ncccn4)CC3)c2c1=O | -0.04 | 4 | . | . | .
COc1ccc2[nH]c3c(NCCC4=CCCCC4)ncnc3c2c1 | . | 5 | 65* | . | .
COc1cc(OC)nc(NC(=O)CS(=O)(=O)c2ccccc2)n1 | 0.51 | -1 | 45 | 56* | .
CC1CC(C)CN(C(=O)c2cccc(S(=O)(=O)Nc3cc(C(F)(F)F)ccc3Cl)c2)C1 (configuration not stated) | 0.09 | 5 | 50 | -22 | 32*
O=C(CC1C(=O)NCCN1C(=O)Nc1ccc(F)cc1F)Nc1ccc(F)cc1 (configuration not stated) | 0.29 | . | . | . | .
C=CCSC(=C(C#N)C#N)c1cc2c([nH]1)CCCC2 | 0.75 | 11* | -36 | 61* | -8
COc1ccc(C(=O)c2ccc(OC)c(Br)c2)cc1Br | -0.12 | 7 | . | -9 | 5
CNc1nc(OCC#N)nc(N2CCCCC2)n1 | 0.82 | 2 | 21 | . | .
CC(=O)c1cnc(-c2ccccc2Cl)s1 | 0.17 | 1 | 77* | . | .
O=C(OCC#CCSc1nc2ccccc2o1)c1ccco1 | 0.44 | 1 | -42 | 8 | -11
On1nnc2c3ccccc3c3ccccc3c21 | -0.34 | 4 | . | . | .
O=C(NCCCN1CCCC1=O)C1CCCO1 (configuration not stated) | 0.39 | 1 | . | . | .
C/C(N)=C(/C#N)C(=O)CSc1nc2scc(-c3ccccc3)c2c(=O)n1C | 1.1 | 9.6* | -45 | . | .
O=C(COC(=O)Cc1ccc(S(=O)(=O)N2CCCCC2)s1)Nc1ccc2c(c1)OCO2 | -0.09 | 9.4* | 44 | -30 | -15

Screens from PubChem.
